Measured values as given in PMC11539005 (RSC Advances, 2024).
Where “and” joins values, the source holds several entries; their conditions need not be identical. Identical values can stand only once. Values belong to the molecule of their own block, whether it stands above or below them.

Assays:
[1] = test system: MCF-7; experiment: MTT anti-proliferative assay on MCF-7; assay type: cell-based; details: Homo sapiens, MCF7, read-out: MCF-7 (IC50)
In short: (§1)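 Human MCF-7 and HepG2 cancer cell lines exposed to test compounds. Anti-proliferative IC50 given in μM. Each reported value is the mean of IC50 values from three separate experiments.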

[2] = test system: HepG2; experiment: MTT anti-proliferative assay on HepG2; assay type: cell-based; details: Homo sapiens, HepG2, read-out: HepG2 (IC50)
In short: as §1

[3] = target: BRAF (Homo sapiens, UniProt P15056); experiment: Kinase profiling test, BRAF; assay type: biochemical
Chain of BRAF (P15056 whole entry): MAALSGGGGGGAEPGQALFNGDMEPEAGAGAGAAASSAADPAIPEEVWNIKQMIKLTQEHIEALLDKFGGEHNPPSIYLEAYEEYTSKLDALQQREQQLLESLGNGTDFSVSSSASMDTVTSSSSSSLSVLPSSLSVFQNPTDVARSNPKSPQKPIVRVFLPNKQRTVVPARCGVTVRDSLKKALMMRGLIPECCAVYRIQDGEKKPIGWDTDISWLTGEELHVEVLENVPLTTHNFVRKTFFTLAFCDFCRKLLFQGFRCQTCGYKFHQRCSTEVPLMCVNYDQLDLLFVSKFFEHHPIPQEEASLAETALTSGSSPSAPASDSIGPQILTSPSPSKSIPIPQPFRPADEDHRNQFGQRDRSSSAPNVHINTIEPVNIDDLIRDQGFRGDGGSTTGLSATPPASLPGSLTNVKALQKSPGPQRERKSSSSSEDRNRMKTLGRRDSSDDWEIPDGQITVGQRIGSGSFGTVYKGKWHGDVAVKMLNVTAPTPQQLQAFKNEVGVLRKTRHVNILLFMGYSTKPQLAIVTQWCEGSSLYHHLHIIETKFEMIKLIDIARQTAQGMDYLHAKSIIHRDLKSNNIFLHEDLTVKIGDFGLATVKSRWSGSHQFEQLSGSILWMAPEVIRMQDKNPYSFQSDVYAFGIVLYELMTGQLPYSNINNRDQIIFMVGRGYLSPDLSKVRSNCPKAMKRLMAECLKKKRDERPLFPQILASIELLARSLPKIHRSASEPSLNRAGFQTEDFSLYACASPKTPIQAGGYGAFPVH

[4] = test system: MCF-7 cells; experiment: Apoptosis assay; assay type: cell-based; details: MCF-7, 0.06 µM, 72 h
[5] = target: VEGFR-2 (Homo sapiens, UniProt P35968); experiment: biochemical
Chain of VEGFR-2 (P35968 20-1356): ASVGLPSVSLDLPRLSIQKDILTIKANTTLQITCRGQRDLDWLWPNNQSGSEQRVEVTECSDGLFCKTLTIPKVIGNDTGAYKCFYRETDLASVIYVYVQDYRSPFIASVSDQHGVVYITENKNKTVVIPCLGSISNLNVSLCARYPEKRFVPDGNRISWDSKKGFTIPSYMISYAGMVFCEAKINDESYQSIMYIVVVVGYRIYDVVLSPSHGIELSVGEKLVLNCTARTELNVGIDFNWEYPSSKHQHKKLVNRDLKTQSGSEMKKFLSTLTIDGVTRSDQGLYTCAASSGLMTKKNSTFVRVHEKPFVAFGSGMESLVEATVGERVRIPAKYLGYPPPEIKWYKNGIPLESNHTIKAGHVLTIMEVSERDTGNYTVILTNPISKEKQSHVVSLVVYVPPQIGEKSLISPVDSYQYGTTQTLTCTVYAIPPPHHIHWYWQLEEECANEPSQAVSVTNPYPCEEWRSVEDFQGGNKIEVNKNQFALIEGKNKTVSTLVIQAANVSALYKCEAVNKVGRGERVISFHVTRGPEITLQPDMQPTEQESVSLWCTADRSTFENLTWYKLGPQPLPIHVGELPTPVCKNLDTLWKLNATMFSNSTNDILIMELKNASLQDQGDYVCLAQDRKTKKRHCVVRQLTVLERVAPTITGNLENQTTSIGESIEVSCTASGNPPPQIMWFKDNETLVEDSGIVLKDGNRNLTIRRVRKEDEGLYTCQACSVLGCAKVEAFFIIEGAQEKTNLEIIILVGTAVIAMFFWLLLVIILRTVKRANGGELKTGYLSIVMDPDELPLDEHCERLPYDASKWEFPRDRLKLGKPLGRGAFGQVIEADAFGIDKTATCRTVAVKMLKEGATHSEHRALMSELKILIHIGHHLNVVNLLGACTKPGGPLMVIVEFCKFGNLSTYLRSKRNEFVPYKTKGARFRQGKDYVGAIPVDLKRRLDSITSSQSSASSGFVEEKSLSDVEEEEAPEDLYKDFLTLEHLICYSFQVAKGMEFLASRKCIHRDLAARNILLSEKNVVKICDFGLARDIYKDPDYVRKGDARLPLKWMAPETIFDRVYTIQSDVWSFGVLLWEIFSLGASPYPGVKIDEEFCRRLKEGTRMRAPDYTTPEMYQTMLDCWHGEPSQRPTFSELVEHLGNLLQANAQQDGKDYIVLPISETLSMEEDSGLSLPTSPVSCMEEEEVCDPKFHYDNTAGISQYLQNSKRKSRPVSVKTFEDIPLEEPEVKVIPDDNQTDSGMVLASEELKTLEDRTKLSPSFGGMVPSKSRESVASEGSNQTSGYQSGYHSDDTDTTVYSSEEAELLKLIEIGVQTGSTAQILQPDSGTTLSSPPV

[6] = test system: WI-38; experiment: Safety assay: cytotoxicity against normal human lung cells; assay type: cell-based
In short: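 Normal human lung WI-38 cells exposed to test compound for in vitro cytotoxicity. IC50 in μM is the mean of IC50 values from three separate experiments. Selectivity index = IC50 in WI-38 / IC50 in MCF-7 or HepG2 cancer cells.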

[7] = target: PIK3α (Homo sapiens, UniProt P42336); experiment: Kinase profiling test, PIK3α; assay type: biochemical
Chain of PIK3α (P42336 whole entry): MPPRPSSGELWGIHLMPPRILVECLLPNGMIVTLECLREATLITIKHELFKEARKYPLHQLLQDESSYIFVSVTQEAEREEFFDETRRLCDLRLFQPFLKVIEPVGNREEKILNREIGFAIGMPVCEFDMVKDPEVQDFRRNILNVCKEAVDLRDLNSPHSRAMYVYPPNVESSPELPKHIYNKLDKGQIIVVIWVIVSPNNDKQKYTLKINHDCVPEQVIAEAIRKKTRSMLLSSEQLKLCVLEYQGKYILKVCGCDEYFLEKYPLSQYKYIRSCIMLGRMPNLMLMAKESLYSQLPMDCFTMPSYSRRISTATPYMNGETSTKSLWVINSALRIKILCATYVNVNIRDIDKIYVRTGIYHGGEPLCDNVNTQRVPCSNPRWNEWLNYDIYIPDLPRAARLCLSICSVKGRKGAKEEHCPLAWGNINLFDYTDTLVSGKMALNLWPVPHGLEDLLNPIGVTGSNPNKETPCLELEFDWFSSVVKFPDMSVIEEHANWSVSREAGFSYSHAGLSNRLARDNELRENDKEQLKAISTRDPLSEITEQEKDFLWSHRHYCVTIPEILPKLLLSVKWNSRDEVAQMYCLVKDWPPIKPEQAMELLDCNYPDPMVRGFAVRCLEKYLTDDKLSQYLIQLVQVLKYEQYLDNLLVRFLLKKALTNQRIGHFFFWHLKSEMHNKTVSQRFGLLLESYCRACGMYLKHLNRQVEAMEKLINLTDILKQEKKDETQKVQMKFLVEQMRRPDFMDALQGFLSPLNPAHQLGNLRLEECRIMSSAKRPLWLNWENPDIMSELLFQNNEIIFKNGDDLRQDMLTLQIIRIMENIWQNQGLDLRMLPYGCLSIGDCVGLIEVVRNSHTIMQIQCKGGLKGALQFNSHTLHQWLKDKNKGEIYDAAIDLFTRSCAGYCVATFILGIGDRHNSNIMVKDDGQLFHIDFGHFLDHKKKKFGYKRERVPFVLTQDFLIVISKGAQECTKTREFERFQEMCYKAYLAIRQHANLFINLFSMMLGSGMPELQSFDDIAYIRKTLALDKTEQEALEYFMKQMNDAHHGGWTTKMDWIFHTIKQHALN
Chain of PIK3α (P27986 whole entry partner): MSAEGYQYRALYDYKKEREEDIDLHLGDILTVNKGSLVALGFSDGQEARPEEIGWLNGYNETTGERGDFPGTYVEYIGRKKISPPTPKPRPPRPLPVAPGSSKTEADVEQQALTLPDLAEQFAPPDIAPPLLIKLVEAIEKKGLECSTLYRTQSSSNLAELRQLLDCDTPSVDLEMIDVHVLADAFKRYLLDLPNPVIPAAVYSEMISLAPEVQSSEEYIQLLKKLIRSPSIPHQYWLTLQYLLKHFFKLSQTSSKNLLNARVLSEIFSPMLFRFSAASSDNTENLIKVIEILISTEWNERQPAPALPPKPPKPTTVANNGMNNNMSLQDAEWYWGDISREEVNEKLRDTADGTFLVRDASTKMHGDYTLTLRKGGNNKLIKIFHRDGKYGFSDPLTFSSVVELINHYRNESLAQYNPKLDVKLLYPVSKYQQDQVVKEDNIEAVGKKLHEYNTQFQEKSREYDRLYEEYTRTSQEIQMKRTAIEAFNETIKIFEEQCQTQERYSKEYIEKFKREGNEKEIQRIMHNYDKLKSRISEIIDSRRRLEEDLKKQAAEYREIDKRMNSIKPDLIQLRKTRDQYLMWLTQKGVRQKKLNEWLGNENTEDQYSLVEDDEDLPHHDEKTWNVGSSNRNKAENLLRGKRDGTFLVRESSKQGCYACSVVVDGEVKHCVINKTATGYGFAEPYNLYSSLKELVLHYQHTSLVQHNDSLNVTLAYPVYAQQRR

[8] = target: EGFR (Homo sapiens, UniProt P00533); experiment: Kinase profiling test, EGFR; assay type: biochemical
Chain of EGFR (P00533 25-1210): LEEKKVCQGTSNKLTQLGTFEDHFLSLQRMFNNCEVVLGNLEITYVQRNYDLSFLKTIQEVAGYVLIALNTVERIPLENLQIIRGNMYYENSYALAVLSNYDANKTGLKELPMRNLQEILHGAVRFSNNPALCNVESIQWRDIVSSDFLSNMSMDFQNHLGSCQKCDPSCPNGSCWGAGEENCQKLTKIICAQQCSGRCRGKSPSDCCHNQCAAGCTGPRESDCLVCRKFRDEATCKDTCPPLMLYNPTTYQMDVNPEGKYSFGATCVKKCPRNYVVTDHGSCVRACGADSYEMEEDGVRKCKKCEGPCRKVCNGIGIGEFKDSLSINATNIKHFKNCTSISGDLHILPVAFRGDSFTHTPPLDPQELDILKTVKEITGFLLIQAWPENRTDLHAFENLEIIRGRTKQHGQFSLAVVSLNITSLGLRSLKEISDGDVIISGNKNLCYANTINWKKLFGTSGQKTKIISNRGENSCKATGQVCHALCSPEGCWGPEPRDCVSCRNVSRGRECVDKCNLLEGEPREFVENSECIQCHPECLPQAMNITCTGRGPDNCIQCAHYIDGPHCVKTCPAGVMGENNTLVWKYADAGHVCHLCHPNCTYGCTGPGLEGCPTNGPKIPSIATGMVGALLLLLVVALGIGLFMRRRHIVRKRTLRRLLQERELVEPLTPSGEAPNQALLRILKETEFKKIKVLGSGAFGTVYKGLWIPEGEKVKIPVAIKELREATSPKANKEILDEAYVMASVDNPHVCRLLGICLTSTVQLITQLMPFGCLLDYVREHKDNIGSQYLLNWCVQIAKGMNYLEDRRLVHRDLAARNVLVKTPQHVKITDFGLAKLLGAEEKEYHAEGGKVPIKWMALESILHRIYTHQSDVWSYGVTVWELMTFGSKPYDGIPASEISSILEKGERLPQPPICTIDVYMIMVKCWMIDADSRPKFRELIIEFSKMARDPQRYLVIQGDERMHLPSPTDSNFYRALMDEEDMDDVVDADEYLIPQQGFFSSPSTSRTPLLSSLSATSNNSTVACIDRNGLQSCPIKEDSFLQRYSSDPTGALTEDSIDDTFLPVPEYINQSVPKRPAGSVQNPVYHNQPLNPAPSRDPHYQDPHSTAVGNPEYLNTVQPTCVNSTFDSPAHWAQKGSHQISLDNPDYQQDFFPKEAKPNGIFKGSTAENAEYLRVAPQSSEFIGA

[9] = test system: MCF-7 cells; experiment: Cell cycle analysis by flow cytometry; assay type: cell-based; details: MCF-7, 0.06 µM, 72 h
[10] = test system: caspase-9; experiment: RT-PCR caspase-9 expression in MCF-7 cells; assay type: cell-based; details: MCF-7, 0.06 µM; control 1
[11] = target: CDK8 (Homo sapiens, UniProt P49336); experiment: Kinase profiling test, CDK8; assay type: biochemical; details: CDK8 IC50 (mean ± SD)
[12] = test system: caspase-8; experiment: RT-PCR caspase-8 expression in MCF-7 cells; assay type: cell-based; details: MCF-7, 0.06 µM; control 1

IC50 [1]: 60 ± 10 nM
IC50 [2]: 130 ± 10 nM
SMILES: CC(=O)c1nn(-c2ccccc2Cl)/c(=N/N=C(\C)c2ccc(NC(=O)c3ccccc3)cc2)s1 [Compound 20a, N-(4-((E)-1-(((Z)-5-Acetyl-3-(2-chlorophenyl)-1,3,4-thiadiazol-2(3H)-ylidene)hydrazono)ethyl)phenyl)benzamide]

IC50 [1]: 140 ± 30 nM
IC50 [2]: 130 ± 30 nM
SMILES: CNC(=O)c1cc(Oc2ccc(NC(=O)Nc3ccc(Cl)c(C(F)(F)F)c3)cc2)ccn1 [Sorafenib, reference compound]

IC50 [1]: 190 ± 10 nM
IC50 [2]: 150 ± 10 nM
SMILES: CCOC(=O)c1nn(-c2cccc(Cl)c2)/c(=N/N=C(\C)c2ccc(NC(=O)c3ccccc3)cc2)s1 [Compound 21a, Ethyl (Z)-5-(((E)-1-(4-benzamidophenyl)ethylidene)hydrazono)-4-(3-chlorophenyl)-4,5-dihydro-1,3,4-thiadiazole-2-carboxylate]

IC50 [1]: 1250 ± 20 nM
IC50 [2]: 9920 ± 220 nM
SMILES: CC(=O)Nc1ccc(/C(C)=N/N=c2\sc(C(C)=O)nn2-c2ccc(C)cc2)cc1 [Compound 16, N-(4-((E)-1-(((Z)-5-Acetyl-3-(p-tolyl)-1,3,4-thiadiazol-2(3H)-ylidene)hydrazono)ethyl)phenyl) acetamide]

SMILES: CC(=O)c1nn(-c2ccc(C)cc2)/c(=N/N=C(\C)c2ccc(NC(=O)c3ccccc3)cc2)s1 [Compound 20b, N-(4-((E)-1-(((Z)-5-Acetyl-3-(p-tolyl)-1,3,4-thiadiazol-2(3H)-ylidene)hydrazono)ethyl)phenyl) benzamide]
IC50 [3]: 5840 ± 250 nM
Late apoptosis ([4]; control 0.24): 15.99%
Early apoptosis ([4]; control 0.61): 18.48%
Necrosis ([4]; control 1.43): 4.14%
Total apoptosis ([4]; untreated 0.85): 34.47%
IC50 ([5]; VEGFR-2 IC50, mean of three experiments): 51.1 nM and 51 nM
IC50 ([5]; VEGFR-2 inhibition): 24 nM
IC50 [1]: 50 ± 10 nM
IC50 ([6]; Homo sapiens, WI-38, read-out: WI-38 IC50): 190 ± 10 nM
Selectivity index HepG2 ([6]; SI = IC50 in normal cells (WI-38)/IC50 in HepG2): 1.4
Selectivity index MCF-7 ([6]; SI = IC50 in normal cells (WI-38)/IC50 in MCF-7): 3.8
IC50 [2]: 140 ± 10 nM
IC50 [7]: 2140 ± 95 nM
IC50 [8]: 1430 ± 85 nM
Cell cycle distribution % G2/M ([9]; control 13.72): 11.99%
Cell cycle distribution % S ([9]; control 23.91): 18.76%
Cell cycle distribution % G0-G1 ([9]; control 62.37): 69.25%
Caspase-9 RT-PCR (fold change) [10]: 5.44 fold change and 5.4353 fold change
IC50 [11]: 266 ± 58 nM
Caspase-8 RT-PCR (fold change) [12]: 3.42 fold change and 3.4176 fold change

IC50 [1]: 140 ± 10 nM
IC50 [2]: 130 ± 10 nM
SMILES: CCOC(=O)c1nn(-c2cccc(Cl)c2)/c(=N/N=C(\C)c2ccc(NC(=O)c3ccc(Cl)cc3)cc2)s1 [Compound 21b, Ethyl (Z)-5-(((E)-1-(4-(4-Chlorobenzamido)phenyl)ethylidene)hydrazono)-4-(3-chlorophenyl)-4,5-dihydro-1,3,4-thiadiazole-2-carboxylate]
